According to ChEMBL document CHEMBL2046342, “Re-engineering aryl methylcarbamates to confer high selectivity for inhibition of Anopheles gambiae versus human acetylcholinesterase” (2012):
Converted amounts (≈) assume the structure as drawn.

Assays:
[1] = target: Acetylcholinesterase (Homo sapiens) (UniProt P22303); assay: Inhibition of human recombinant AChE after 6 mins by Ellman assay
In short: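 Recombinant human AChE was assayed by Ellman method for time-dependent inactivation at fixed inhibitor concentrations. Pseudo-first-order kobs was taken from ln(v/v0) vs incubation time. Three or more inhibitor levels gave kobs vs [I], and its linear slope gave apparent ki (mM⁻¹ min⁻¹). DMSO was held at 0.1% (v/v) final.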

[2] = Selectivity ratio of Ki for Anopheles gambiae AChE to Ki for human recombinant AChE
In short: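 Ratio ki(Ag)/ki(h) of apparent second-order inactivation constants, both from Ellman-assay kobs vs [I] slopes using purified recombinant AgAChE and recombinant hAChE. Error in the ratio was computed by standard propagation of error.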

[3] = target: Acetylcholinesterase (Anopheles gambiae) (UniProt Q869C3); assay: Inhibition of Anopheles gambiae AChE expressed in Escherichia coli after 6 mins by Ellman assay
Chain of Acetylcholinesterase (Anopheles gambiae) (Q869C3 39-737 limits assumed): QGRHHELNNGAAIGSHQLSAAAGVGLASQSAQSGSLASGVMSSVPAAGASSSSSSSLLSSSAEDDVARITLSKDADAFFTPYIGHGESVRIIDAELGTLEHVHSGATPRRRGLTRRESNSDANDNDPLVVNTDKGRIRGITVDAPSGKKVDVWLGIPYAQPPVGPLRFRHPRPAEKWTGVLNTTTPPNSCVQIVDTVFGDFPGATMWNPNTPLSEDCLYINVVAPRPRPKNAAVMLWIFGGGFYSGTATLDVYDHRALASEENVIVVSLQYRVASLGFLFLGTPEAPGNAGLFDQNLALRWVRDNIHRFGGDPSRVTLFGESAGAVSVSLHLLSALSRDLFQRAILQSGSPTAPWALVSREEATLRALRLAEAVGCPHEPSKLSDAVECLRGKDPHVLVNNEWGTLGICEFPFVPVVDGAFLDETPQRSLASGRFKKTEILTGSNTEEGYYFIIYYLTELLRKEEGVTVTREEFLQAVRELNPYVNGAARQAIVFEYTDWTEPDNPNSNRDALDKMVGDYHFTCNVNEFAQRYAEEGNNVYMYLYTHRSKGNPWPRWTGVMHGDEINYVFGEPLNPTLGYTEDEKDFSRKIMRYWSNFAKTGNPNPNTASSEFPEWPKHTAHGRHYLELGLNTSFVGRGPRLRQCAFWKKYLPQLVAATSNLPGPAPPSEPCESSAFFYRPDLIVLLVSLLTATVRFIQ
In short: (§1)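 Time-dependent inactivation of recombinant AgAChE (purified to 2,500 ± 100 U/mg) monitored by Ellman assay. Residual velocity (v/v0) was measured against incubation time at fixed inhibitor levels, and kobs came from the ln(v/v0) vs t slope. kobs at three or more [I] was plotted against [I], and the linear slope gave apparent second-order ki (mM⁻¹ min⁻¹). Final DMSO was constant at 0.1% (v/v).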

[4] = test system: Anopheles gambiae; assay: Toxicity in anesthetized Anopheles gambiae G3 assessed as mortality treated as topical application assessed per mosquito after 24 hrs; format: functional
[5] = test system: Anopheles gambiae; assay: Toxicity in Anopheles gambiae G3 assessed as mortality treated as tarsal contact using dried filter papers after 24 hrs; format: functional; conditions: G3, 24 h
[6] = target: Acetylcholinesterase (Anopheles gambiae) (UniProt Q869C3); assay: Inhibition of Anopheles gambiae AChE; conditions: concentration not given here; in short: as §1
[7] = test system: Anopheles gambiae; assay: Toxicity in Anopheles gambiae G3 assessed as mortality at 1000 ug/ml treated as tarsal contact using dried filter papers after 24 hrs; format: functional
In short: (§2)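 Tarsal contact assay. Filter papers were treated with ethanolic carbamate solutions and dried, and adult Anopheles gambiae were exposed for 1 h. Mortality was scored after 24 h. Concentrations refer to the solutions used to treat the papers.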

[8] = target: Acetylcholinesterase (Anopheles gambiae) (UniProt Q869C3); assay: Inhibition of Anopheles gambiae AChE at 6 uM after 1 hr
[9] = Selectivity ratio of Torpedo californica AChE to human AChE
[10] = test system: Anopheles gambiae; assay: Toxicity in Anopheles gambiae G3 assessed as mortality at 250 ug/ml treated as tarsal contact using dried filter papers after 24 hrs; format: functional; in short: as §2

Chain of Acetylcholinesterase (Homo sapiens) (P22303 whole entry): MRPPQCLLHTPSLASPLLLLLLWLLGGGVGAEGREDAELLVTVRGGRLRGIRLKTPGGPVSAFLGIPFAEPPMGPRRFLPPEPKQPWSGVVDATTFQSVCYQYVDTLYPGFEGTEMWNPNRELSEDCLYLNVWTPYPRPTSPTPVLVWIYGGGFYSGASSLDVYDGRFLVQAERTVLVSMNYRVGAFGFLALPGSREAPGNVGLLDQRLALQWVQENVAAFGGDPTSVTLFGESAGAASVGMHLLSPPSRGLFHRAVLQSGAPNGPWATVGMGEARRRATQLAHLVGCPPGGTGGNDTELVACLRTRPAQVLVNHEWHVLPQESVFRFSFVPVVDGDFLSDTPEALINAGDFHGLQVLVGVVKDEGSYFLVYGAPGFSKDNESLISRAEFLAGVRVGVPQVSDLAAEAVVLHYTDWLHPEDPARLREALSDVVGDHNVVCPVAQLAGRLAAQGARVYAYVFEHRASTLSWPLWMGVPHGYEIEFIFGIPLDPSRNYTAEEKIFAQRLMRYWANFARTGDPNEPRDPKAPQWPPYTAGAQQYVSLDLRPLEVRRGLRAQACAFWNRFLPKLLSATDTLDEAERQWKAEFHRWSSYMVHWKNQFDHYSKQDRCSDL

Structure (SMILES) | Kinact [1] [M⁻¹ s⁻¹] | Ratio Ki [2] | apparent second-order inhibition rate constant ki [3] [M⁻¹ s⁻¹] | LD50 [4] [ng] | LC50 [5] [µg/mL] | inhibition [6] [%] | Activity [7] [%] | inhibition [8] [%] | Selectivity ratio [9] | Activity [10] [%]
CCC(CC)COc1cccc(OC(=O)NC)c1 | 83.3 | 5.8 | 480 |  |  |  |  |  |  | 
C=C(C)CSc1ccccc1OC(=O)NC | 125 | 55 | 6900 | 12 | 317 (≈ 1340 µM) |  |  |  |  | 
CCC(C)(c1cccc(OC(=O)NC)c1)C(F)(F)F (racemic) | 6250 | 8.7 | 54500 |  | 68 (≈ 247 µM) |  |  |  |  | 
CNC(=O)Oc1cccc2ccccc12 |  |  |  |  |  | 49 |  |  |  | 
CNC(=O)Oc1ccccc1SCC(C)C | 108 | 81 | 8770 | 10 | 212 (≈ 886 µM) |  |  |  |  | 
CNC(=O)Oc1cccc(C)c1 [METOLCARB] | 8.67 | 33 | 287 |  | 712 (≈ 4310 µM) |  |  |  |  | 
CNC(=O)Oc1ccccc1C | 4 | 5.4 | 21.8 |  |  |  |  |  |  | 
CCC(CC)COc1ccccc1OC(=O)NC | 8 | 530 | 4250 | 81 |  |  | 27 |  |  | 
CNC(=O)Oc1ccccc1OC(C)C [PROPOXUR] | 283 | 16 | 4430 | 3.2 | 39 (≈ 186 µM) | 49 |  |  |  | 
CNC(=O)Oc1ccccc1SC | 85 | 14 | 1150 |  |  |  |  |  |  | 
CC[Si](C)(C)c1cccc(OC(=O)NC)c1 | 1830 | 14 | 25200 | 8 | 169 (≈ 712 µM) |  |  |  |  | 
C[N+](C)(C)CCCCCCCCCCCCCCCCCCSS(C)(=O)=O |  |  |  |  |  |  |  | > 95 |  | 
CCCc1cccc(OC(=O)NC)c1 | 1060 | 14 | 14700 |  | 41 (≈ 212 µM) |  |  |  |  | 
CNC(=O)Oc1cccc(C(C)(C)C)c1 | 2100 | 12 | 25200 | 4.5 | 37 (≈ 179 µM) |  |  |  |  | 
CCN(C)C(=O)Oc1cccc([C@H](C)N(C)C)c1 |  |  |  |  |  |  |  |  | 1500 | 
CCC(C)(CC)c1cccc(OC(=O)NC)c1 | 9220 | 9.5 | 88000 |  |  |  |  |  |  | 72
CNC(=O)Oc1ccccc1OCC(C)C | 10.8 | 81 | 880 | 19 | 290 (≈ 1300 µM) |  |  |  |  | 
CCCC(C)(C)c1cccc(OC(=O)NC)c1 | 22700 | 4.9 | 112000 |  | 236 (≈ 1000 µM) |  |  |  |  | 

Structure (SMILES) | Kinact [1] [M⁻¹ s⁻¹] | Ratio Ki [2] | apparent second-order inhibition rate constant ki [3] [M⁻¹ s⁻¹] | LD50 [4] [ng] | LC50 [5] [µg/mL] | inhibition [6] [%] | Activity [7] [%] | inhibition [8] [%] | Selectivity ratio [9] | Activity [10] [%]
CNC(=O)Oc1cccc2c1OC(C)(C)O2 [BENDIOCARB] | 1850 | 7.6 | 14000 | 0.74 | 16 (≈ 71.7 µM) | 49 |  |  |  | 
CCC(C)c1cccc(OC(=O)NC)c1 (racemic) | 31800 | 5.3 | 167000 | 1.6 | 31 (≈ 150 µM) |  |  |  |  | 
CNC(=O)Oc1ccccc1OCC1CCCC1 | 4.67 | 36 | 163 |  |  |  |  |  |  | 
CNC(=O)Oc1cccc(CC(C)C)c1 | 91.7 | 28 | 2580 |  |  |  |  |  |  | 
CCC(C)CSc1ccccc1OC(=O)NC (racemic) | 280 | 48 | 13400 |  |  |  |  |  |  | 
CNC(=O)Oc1cccc(C(C)(C)C(F)(F)F)c1 | 2320 | 11 | 26300 |  | 61 (≈ 233 µM) |  |  |  |  | 
CCC(CC)CCc1ccccc1OC(=O)NC | 12.5 | 100 | 1260 |  |  |  |  |  |  | 
CNC(=O)Oc1ccccc1OCC1CCCCC1 | 3.5 | 2.3 | 8 |  |  |  |  |  |  | 
C=C(C)COc1ccccc1OC(=O)NC | 12.3 | 84 | 1040 |  |  |  |  |  |  | 
CCC(C)(C)c1cccc(OC(=O)NC)c1 | 13100 | 9.7 | 127000 |  | 115 (≈ 520 µM) |  |  |  |  | 
CCC(CC)CSc1ccccc1OC(=O)NC | 242 | 130 | 30800 | 10 |  |  | 27 |  |  | 
CCCCc1cccc(OC(=O)NC)c1 | 535 | 23 | 12400 |  | 237 (≈ 1140 µM) |  |  |  |  | 
CCC(C)COc1ccccc1OC(=O)NC (racemic) | 9.67 | 216 | 2080 | 33 | 445 (≈ 1880 µM) |  |  |  |  | 
CNC(=O)Oc1cccc(CCC(C)C)c1 | 86.7 | 53 | 4530 |  | 342 (≈ 1550 µM) |  |  |  |  | 
CNC(=O)Oc1ccccc1 | 3.33 | 13 | 45.8 |  |  |  |  |  |  | 
CNC(=O)Oc1cccc2c1OC(C)(C)C2 [CARBOFURAN] | 7130 | 6.1 | 43700 | 0.85 | 16 (≈ 72.3 µM) | 49 |  |  |  | 
CNC(=O)Oc1cccc(C(C)C)c1 | 6380 | 8.5 | 54500 |  |  |  |  |  |  | 
CNC(=O)Oc1cccc([Si](C)(C)C)c1 | 1130 | 9.6 | 10800 |  |  |  |  |  |  | 
